One compound from ChEMBL document CHEMBL4765233, “From Lead to Drug Candidate: Optimization of 3-(Phenylethynyl)-1H-pyrazolo[3,4-d]pyrimidin-4-amine Derivatives as Agents for the Treatment of Triple Negative Breast Cancer” (J Med Chem, 2016) can be followed below.

The inhibition in vivo is the share of the control response that was lost under treatment. One may read the IC50 as the concentration that inhibits the measured activity by half.

In series [1] the test system is MDA-MB-231. The series is described as follows: Antitumor activity against human MDA-MB-231 cells xenografted in SCID mouse assessed as tumor growth inhibition at 40 mg/kg, po qd for 15 days and measured every 3 days. Type of series: functional. As to conditions: MDA-MB-231, po, 360 h, time 15 day. In a few lines: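 SCID mice (5−6 weeks) injected subcutaneously with 100 μL of cells at 5 × 10^7/mL. At 150−200 mm3 mice randomized, 6 per group. Oral compounds given in water with 25% PEG400 plus 5% DMSO; paclitaxel given 10 mg/kg/week iv. Tumor volume a×b²/2 and body weight measured every 3 days. Inhibition rate (c−d)/c×100% against vehicle control.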

Series [2] can be described thus: Acute toxicity in male Sprague-Dawley rat assessed as increase in body weight rate at 200 mg/kg, po administered as single dose observed until day 9 and monitored every 3 days. Type of series: organism-based. To be noted: in vivo, 216 h, time 9 day. A digest of the protocol: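 Sprague-Dawley rats (n = 3) received a single oral dose of 200 mg/kg in sterile water with 25% (v/v) PEG400 plus 5% DMSO. Behaviour and side effects were monitored daily, and average body weight was measured every 3 days.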

Series [3] deals with MDA-MB-231. The series is described as follows: Induction of apoptosis in human MDA-MB-231 cells assessed as early apoptotic cells at 0.03 uM incubated for 24 hrs by annexin V-FITC and propidium iodide staining based flow cytometry analysis (reference value: 2 %). The series is classed as functional. A general note: A flow cytometer gives signals particle by particle.
Series [4] deals with MDA-MB-231. The series is described as follows: Induction of apoptosis in human MDA-MB-231 cells assessed as late apoptotic cells at 0.01 uM incubated for 24 hrs by annexin V-FITC and propidium iodide staining based flow cytometry analysis (reference value: 0.85 %). The series is classed as functional.
For another series, the target named is Ephrin type-A receptor 4 (Homo sapiens, UniProt P54764). The series is described as follows: Inhibition of human recombinant EPHA4 (601 to 892 residues) using poly(Glu,Tyr)4:1 as substrate incubated for 40 mins in presence of [gamma33P-ATP] by radiometric scintillation counting analysis. A digest of the protocol:
(§1)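 Radiometric kinase assay run as an external profiling service, with ATP at the Km of each kinase. IC50 values are means of two independent experiments.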

A further series is filed under the species Danio rerio. The series is described as follows: Antiangiogenesis activity in EGFP-labelled zebrafish embryo assessed as reduction in formation of intersegmental vessels at 1.25 to 5 uM incubated for overnight by fluorescence microscopic analysis. The series is classed as functional, organism-based. As to conditions: dose 1.25-5 µM. A digest of the protocol: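 Transgenic FLK:EGFP zebrafish kept at 28 °C, pH 7.2−7.4, 14 h light/10 h dark. Embryos at 30 hpf incubated overnight with compound at 1.25, 2.5 or 5 μM beside a blank control. Fish anaesthetized, then vessels imaged by fluorescence microscopy.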

Series [5] deals with Platelet-derived growth factor receptor alpha (Homo sapiens, UniProt P16234). The series is described as follows: Inhibition of human recombinant PDGFRalpha (550 to end residues) using poly(Glu, Tyr)4:1 as substrate incubated for 40 mins in presence of [gamma33P-ATP] by radiometric scintillation counting analysis. In a few lines: as §1
A short description of series [6]: Metabolic stability in rat liver microsomes assessed as parent compound remaining at 1 uM measured after 60 mins in presence of NADPH by HPLC-MS/MS analysis. Type of series: ADME, Microsome. To be noted: read-out: Stabilty. A digest of the protocol: (§2)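 Compound at 1 μM incubated with 0.5 mg/mL liver microsomes and 1 mM NADPH. Samples taken at 0, 10, 15, 30, 45 and 60 min and quenched with acetonitrile. After centrifugation, supernatant analysed by HPLC-MS/MS, with percent parent remaining relative to the 0 min area.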
For orientation: Microsomes from liver hold many membrane-bound enzymes, among them those of drug oxidation.

Series [7] has as its target Proto-oncogene tyrosine-protein kinase Src (Homo sapiens) (UniProt P12931). The series is described as follows: Inhibition of Src in human MDA-MB-231 cells assessed as reduction in phosphorylation of Src incubated for 20 hrs by Western blot analysis. Type of series: cell-based. In a few lines: (§3)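 MDA-MB-231 cells treated with a series of concentrations for 20 h at 37 °C. Cells washed with ice-cold saline and lysed in RIPA buffer with protease cocktail. Lysates cleared at 12000 rpm for 10 min at 4 °C and protein quantified by Bradford. Equal protein separated by SDS-PAGE, transferred to PVDF and probed with antibodies.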
A general note: In western blotting, separated proteins are transferred to a membrane and probed.

In series [8] the test system is MDA-MB-231. The series is described as follows: Inhibition of MEK phosphorylation in human MDA-MB-231 cells at 0.01 to 0.3 uM incubated for 20 hrs by Western blot analysis. The series is classed as cell-based. To be noted: dose 0.01-0.3 µM. In a few lines: as §3
Series [9] deals with Ribosomal protein S6 kinase alpha-1 (Homo sapiens, UniProt Q15418). The series is described as follows: Inhibition of human full length recombinant RSK1 using KKKNRTLSVA as substrate incubated for 40 mins in presence of [gamma33P-ATP] by radiometric scintillation counting analysis. A digest of the protocol:
as §1

Series [10] can be described thus: Toxicity against SCID mouse xenografted with human MDA-MB-435 cells assessed as change in body weight at 10 to 40 mg/kg, po QD for 21 days and measured every 3 days. The series is classed as organism-based. As to conditions: in vivo, 504 h, dose 10-40 mg/kg/day, time 21 day. In a few lines: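 Exponential-phase cells washed and injected subcutaneously (5 × 10^6 cells in 100 μL) into 5–6-week SCID mice. At 150–200 mm3, mice randomised to groups of 6. Oral dosing daily in water with 25% PEG400 and 5% DMSO; paclitaxel 10 mg/kg weekly by tail vein. Body weight measured every 3 days and side effects checked daily.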

In series [11] the target is Proto-oncogene tyrosine-protein kinase Src (Homo sapiens) (UniProt P12931). The series is described as follows: Inhibition of Src in human MDA-MB-231 cells assessed as inhibition of STAT3 phosphorylation at 0.1 to 0.3 uM incubated for 20 hrs by Western blot analysis. As to conditions: dose 0.1-0.3 µM. Type of series: cell-based. In a few lines:
as §3

A short description of series [12]: Toxicity in SCID mouse xenografted with MDA-MB-231 cells assessed as change in body weight at 40 mg/kg, po qd for 15 days and measured every 3 days. The series is classed as organism-based. To be noted: in vivo, 360 h, dose 40 mg/kg/day, time 15 day.
In a further series the target is Ephrin type-A receptor 7 (Homo sapiens, UniProt Q15375). The series is described as follows: Inhibition of human recombinant EPHA7 (613 to 909 residues) using KTFCGTPEYLAPEVRREPRILSEEEQEMFRDFDYIADWC incubated for 40 mins in presence of [gamma33P-ATP] by radiometric scintillation counting analysis. A digest of the protocol: as §1
A short description of series [13]: Metabolic stability in mouse liver microsomes assessed as parent compound remaining at 1 uM measured after 60 mins in presence of NADPH by HPLC-MS/MS analysis. The series is classed as ADME, Microsome. To be noted: read-out: Stabilty. A digest of the protocol:
as §2

Series [14] relates to MDA-MB-231. The series is described as follows: Induction of apoptosis in human MDA-MB-231 cells assessed as late apoptotic cells at 0.03 uM incubated for 24 hrs by annexin V-FITC and propidium iodide staining based flow cytometry analysis (reference value: 0.85 %). The series is classed as functional.
Series [15] is described as follows: Acute toxicity in Sprague-Dawley rat assessed as histopathological changes in kidney at 100 mg/kg, po administered as single dose measured after 24 hrs by H and E staining based light microscope analysis. The series is classed as organism-based. As to conditions: in vivo. A digest of the protocol:
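Sprague-Dawley rats received a single oral dose of 100 mg/kg in sterile water with 25% (v/v) PEG400 plus 5% DMSO. Organs were examined by histology and immunohistochemistry for pathological changes. Behaviour and side effects were checked daily.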

For another series, the system named is DU-145. The series is described as follows: Antiproliferative activity against human DU-145 cells assessed as reduction in cell viability incubated for 72 hrs by MTT assay. Type of series: functional, cell-based. As to conditions: DU-145, 72 h. In a few lines:
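MTT viability assay. ATCC cell lines were grown in designated medium with 10% FBS at 37 °C, 5% CO2. Cells seeded at 1500−30000 per well and incubated 24 h, then exposed to compound (0−10 μg/mL) for 72 h. MTT added for 2−4 h. Formazan dissolved in DMSO (adherent) or acidified SDS overnight (suspension), absorbance read at 570 nm. Triplicates; IC50 calculated.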

The source made the active and inactive calls. The calls are words filed in the database; no cut-off is given here.

Sequence of Proto-oncogene tyrosine-protein kinase Src (Homo sapiens) (P12931 2-536 limits assumed): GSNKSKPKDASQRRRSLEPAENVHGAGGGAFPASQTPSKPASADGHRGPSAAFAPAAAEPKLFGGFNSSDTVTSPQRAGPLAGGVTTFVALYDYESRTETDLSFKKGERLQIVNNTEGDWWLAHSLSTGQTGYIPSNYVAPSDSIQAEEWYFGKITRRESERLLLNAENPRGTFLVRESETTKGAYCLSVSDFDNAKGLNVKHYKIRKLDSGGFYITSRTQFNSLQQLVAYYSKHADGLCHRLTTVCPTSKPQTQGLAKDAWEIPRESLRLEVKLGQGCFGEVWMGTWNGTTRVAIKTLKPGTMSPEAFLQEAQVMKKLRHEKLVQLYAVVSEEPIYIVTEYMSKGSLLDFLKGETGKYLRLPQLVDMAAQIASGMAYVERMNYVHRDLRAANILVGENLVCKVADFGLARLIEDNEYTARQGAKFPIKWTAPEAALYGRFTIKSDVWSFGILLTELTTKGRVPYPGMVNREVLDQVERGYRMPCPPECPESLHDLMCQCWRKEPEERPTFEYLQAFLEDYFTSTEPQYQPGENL
Sequence of Ephrin type-A receptor 7 (Q15375 whole entry, the tested form may be a part): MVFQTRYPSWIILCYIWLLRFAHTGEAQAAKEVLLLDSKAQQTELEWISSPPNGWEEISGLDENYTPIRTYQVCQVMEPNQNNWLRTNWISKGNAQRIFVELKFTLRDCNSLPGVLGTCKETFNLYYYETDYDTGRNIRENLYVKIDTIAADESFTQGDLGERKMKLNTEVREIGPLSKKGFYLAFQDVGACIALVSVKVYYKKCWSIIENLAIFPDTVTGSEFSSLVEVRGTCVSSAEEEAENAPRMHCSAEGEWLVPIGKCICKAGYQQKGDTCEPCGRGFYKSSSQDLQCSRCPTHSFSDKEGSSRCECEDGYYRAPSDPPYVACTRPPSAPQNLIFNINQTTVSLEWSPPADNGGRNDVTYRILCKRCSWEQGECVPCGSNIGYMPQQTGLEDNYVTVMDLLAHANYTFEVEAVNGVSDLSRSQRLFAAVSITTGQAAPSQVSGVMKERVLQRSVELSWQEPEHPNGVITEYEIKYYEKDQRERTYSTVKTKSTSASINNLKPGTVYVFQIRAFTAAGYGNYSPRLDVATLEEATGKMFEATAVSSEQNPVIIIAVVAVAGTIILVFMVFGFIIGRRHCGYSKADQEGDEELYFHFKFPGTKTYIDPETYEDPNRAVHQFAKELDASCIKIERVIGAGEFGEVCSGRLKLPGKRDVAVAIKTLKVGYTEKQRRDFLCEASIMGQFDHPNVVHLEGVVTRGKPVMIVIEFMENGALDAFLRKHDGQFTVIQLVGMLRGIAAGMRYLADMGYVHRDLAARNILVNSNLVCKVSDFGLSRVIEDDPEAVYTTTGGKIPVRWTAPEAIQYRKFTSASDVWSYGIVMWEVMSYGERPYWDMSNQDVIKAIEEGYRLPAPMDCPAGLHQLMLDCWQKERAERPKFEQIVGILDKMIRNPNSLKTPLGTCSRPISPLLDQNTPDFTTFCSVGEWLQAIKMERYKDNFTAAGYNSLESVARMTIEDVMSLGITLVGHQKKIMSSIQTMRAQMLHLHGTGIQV
Sequence of Ribosomal protein S6 kinase alpha-1 (Q15418 whole entry): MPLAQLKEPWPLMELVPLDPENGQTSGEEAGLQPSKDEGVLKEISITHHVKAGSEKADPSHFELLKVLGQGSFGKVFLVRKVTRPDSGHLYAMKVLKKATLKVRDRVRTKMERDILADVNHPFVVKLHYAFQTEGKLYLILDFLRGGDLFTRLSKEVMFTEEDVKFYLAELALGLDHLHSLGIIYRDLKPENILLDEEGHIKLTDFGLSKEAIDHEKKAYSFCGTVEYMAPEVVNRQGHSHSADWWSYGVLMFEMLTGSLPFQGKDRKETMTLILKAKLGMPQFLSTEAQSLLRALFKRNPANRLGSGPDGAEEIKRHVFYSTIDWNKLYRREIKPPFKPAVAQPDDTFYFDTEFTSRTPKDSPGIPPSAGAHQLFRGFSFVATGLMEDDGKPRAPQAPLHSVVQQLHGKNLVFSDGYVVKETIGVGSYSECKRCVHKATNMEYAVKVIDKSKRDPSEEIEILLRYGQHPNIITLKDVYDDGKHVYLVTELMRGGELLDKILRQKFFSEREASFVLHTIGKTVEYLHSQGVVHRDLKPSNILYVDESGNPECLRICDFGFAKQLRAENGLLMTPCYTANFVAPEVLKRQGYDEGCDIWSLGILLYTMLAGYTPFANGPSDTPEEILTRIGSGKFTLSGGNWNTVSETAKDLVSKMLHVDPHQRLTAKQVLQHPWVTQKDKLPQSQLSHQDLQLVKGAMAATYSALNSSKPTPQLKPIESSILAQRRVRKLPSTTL
Sequence of Ephrin type-A receptor 4 (P54764 whole entry, the tested form may be a part): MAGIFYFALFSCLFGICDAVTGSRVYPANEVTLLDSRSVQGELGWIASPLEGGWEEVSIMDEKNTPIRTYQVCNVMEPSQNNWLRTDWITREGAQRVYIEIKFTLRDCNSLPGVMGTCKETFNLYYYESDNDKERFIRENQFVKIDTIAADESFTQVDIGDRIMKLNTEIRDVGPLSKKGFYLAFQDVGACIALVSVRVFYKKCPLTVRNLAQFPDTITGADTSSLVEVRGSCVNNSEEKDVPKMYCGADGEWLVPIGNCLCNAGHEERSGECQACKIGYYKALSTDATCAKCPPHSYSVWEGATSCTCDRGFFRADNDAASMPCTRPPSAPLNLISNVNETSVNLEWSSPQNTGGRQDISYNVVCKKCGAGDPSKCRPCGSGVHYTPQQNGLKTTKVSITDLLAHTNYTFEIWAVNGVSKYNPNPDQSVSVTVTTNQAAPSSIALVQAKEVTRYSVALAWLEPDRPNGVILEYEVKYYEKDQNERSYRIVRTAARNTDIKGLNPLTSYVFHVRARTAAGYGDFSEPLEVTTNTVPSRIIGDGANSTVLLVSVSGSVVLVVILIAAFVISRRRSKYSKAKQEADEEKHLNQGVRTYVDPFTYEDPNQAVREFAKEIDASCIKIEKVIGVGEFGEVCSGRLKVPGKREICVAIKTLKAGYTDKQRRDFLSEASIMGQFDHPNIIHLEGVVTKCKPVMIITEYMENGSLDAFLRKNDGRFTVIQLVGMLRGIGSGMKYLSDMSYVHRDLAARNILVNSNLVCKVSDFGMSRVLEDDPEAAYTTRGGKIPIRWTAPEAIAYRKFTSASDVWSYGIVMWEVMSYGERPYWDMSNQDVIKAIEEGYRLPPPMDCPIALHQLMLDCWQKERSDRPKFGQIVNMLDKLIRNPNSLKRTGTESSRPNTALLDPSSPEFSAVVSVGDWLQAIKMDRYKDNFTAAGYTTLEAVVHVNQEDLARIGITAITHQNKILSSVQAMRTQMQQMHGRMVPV
Sequence of Platelet-derived growth factor receptor alpha (P16234 whole entry): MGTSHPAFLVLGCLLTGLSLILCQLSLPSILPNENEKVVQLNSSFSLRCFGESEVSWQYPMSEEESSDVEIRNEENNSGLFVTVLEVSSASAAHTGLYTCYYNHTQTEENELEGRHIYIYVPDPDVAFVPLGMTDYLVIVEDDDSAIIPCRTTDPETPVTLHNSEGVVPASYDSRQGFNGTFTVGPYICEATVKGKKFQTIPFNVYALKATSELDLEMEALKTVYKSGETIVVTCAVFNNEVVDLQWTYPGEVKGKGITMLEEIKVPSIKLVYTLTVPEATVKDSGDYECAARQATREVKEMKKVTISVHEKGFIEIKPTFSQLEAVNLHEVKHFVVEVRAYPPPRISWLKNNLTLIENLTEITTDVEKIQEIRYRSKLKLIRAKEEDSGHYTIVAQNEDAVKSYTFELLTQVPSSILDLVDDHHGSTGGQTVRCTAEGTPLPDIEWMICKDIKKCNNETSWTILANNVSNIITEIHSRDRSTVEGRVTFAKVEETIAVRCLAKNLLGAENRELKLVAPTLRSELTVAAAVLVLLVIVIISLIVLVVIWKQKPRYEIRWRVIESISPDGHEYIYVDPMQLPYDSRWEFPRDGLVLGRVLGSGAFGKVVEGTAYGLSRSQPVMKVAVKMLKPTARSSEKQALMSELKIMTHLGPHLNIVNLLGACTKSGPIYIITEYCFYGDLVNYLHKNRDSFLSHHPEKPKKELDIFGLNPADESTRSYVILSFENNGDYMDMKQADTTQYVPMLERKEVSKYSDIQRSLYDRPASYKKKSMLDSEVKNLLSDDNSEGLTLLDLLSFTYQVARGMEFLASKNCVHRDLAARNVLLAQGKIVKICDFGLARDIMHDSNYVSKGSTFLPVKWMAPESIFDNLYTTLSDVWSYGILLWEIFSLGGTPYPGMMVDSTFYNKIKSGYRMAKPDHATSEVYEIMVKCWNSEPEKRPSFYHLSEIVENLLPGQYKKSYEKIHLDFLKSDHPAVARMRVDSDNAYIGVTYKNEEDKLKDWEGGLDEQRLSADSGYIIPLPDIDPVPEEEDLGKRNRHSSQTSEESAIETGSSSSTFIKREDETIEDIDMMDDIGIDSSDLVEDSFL

Consider `Cc1ccc(NC(=O)c2ccc(C)c(C(F)(F)F)c2)cc1C#Cc1nn([C@H]2CC[C@H](O)CC2)c2ncnc(N)c12`, for which, in the series with MDA-MB-231 [1], the inhibition in vivo at 40 mg/kg/day is 96.2%. For the same compound, the Activity entry in [2] is “Toxic”; with MDA-MB-231 [3] it was 8.02%; with MDA-MB-231 [4], 3.23%; in [10] it was “Non-Toxic”; in series [12], 3.4%; in the series on MDA-MB-231 [14] it was 11.2%. For the same compound, the Activity result in [15] is “Non-Toxic”. Besides, the IC50 on Ephrin type-A receptor 4 is 227 nM; in [5] it was 1290 nM; in series [9] it was 559 nM; on Ephrin type-A receptor 7, 143 nM; in the series on DU-145, above 10000 nM. In the series listed under Danio rerio, the result was Active. Also, the remaining at 1 h, 1 µM in series [6] and in series [13] was above 90% throughout. Also, the inhibition result in series [7] is “Dose-dependent effect”. The inhibition entry (with MDA-MB-231 [8]; in series [11]) was “Active” each time.
